Source: PubChem (several laboratories)
AHR activator: activators of human aryl hydrocarbon receptor; P35869; AHR-responsive luciferase reporter cells, luminescence; activation, % at 5 µM; 320,000 compounds, 2.5% hits; in the data active = activation above about 47%
HDAC3 inhib: inhibitors of human histone deacetylase 3; O15379; recombinant HDAC3, fluorogenic peptide/trypsin coupled, fluorescence; inhibition, % at 8.3 µM; 320,000 compounds, 0.15% hits; in the data active = inhibition above about 26%, passing the limit was not always enough
FXN GAA850 act: frataxin GAA850 promoter activation. activation, % at 6 µM. AID 540364. HEK293 lucGAA850 FXN promoter luciferase reporter, 24 h; percent of 10 µM SAHA response. 360,000 compounds, 0.56% hits;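 active = activation above the average of all compounds screened plus 3 SD, cutoff fixed separately per campaign, cut at about 7.5% in these data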
PfM18AAP inh: blocks P. falciparum M18 aspartyl aminopeptidase | recombinant PfM18AAP, H-Glu-NHMec fluorogenic cleavage | inhibition, % at 7.35 µM | 290,000 compounds, 1.2% hits;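 active = inhibition above the campaign mean inhibition over all tested compounds plus 3 SD, cut at about 28% in these data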
SENP1 FRET inh: SENP1 (human) catalytic domain inhibition | Q9P0U3 | recombinant SENP1 catalytic domain, CyPet-SUMO1-YPet FRET cleavage | inhibition, % at 10 µM | 360,000 compounds, 0.21% hits;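 active = inhibition at least 30% at 10 µM, raw YFP signal under a set limit, fluorescence ratio 0.5 to 1.5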
Target sequence (Q9P0U3 419-644 limits assumed): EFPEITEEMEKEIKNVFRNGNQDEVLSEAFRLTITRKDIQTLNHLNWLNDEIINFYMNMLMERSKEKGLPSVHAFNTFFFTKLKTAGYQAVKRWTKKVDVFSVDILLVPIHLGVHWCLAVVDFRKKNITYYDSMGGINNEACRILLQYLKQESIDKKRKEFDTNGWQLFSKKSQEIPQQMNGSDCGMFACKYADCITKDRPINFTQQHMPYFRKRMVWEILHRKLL
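System: Recombinant human SENP1 catalytic domain, His6-tagged | Incubation: Enzyme reaction for 50 min at room temperature, dark | Medium: Tris pH 8 with BME, BSA, NP40 and catalase | Also added: 25 nM SUMO1 FRET substrate | Compound: 10 µM single point, 0.5% DMSO | Measured by: FRET fluorescence in CFP and YFP emission channels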
Fh CTSL1 inh: blocks F. hepatica cathepsin L1 in PFM18AAP counter-screen; 300,000 compounds, 0.49% hits; recombinant F. hepatica cathepsin L1, Z-Leu-Arg-MCA fluorescence; inhibition, % at 5.96 µM;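 active = inhibition above the mean of all tested compounds plus 3 SD, set per screening campaign, cut at about 17% in these data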
AHR act confirm: confirmation of human aryl hydrocarbon receptor activators | shares compounds with AHR activator | human cells, AHR-responsive luciferase reporter, luminescence | activation, % at 9 µM | 2,300 compounds, 87% hits | AID 2845; in the data active = activation above about 49%;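 note: HepG2 hepatoma cells carrying a DRE-driven firefly luciferase reporter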
PXR act counter: PXR activation, counter-screen for AHR activators. activation, % at 11.6 µM. 2,300 compounds, 88% hits. shares compounds with AHR activator. cell-based PXR reporter, luciferase luminescence; in the data active = activation above about 11%;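 note: human hepatoma DPX-2 cells expressing full-length human PXR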
Numbers stand for hits; 0 = inactive; ? = inconclusive; - = no result shown; + = active, no number. A selection: hits, their analogues and other compounds. The true share with any hit is near 4.2%.

SMILES	AHR activator	HDAC3 inhib	FXN GAA850 act	PfM18AAP inh	SENP1 FRET inh	Fh CTSL1 inh	AHR act confirm	PXR act counter
c1ccc(CCNc2ncnc3scc(C4COc5ccccc5O4)c23)cc1 (centres undefined)	99	0	0	0	0	0	100	23
CSc1nsc(N/N=C/c2ccc3c(c2)OCO3)c1C#N	117	0	0	0	0	0	81	27
COc1cc(NC(=S)Nc2cccnc2)cc(OC)c1	116	0	0	0	0	0	65	23
Cc1[nH]c2ccccc2c1C(=O)CNc1nccs1	83	0	0	0	0	0	0	26
O=C(NCCO)C(=O)Nc1cc2c3c(c1)CC(=O)N3CCC2	0	0	0	0	0	0	-	-
COc1cccc(C(=O)Nc2nnc(C(C)C)s2)c1	133	0	0	0	0	0	0	28
COc1cc(NC(=O)c2csc(N)n2)cc(C(=O)Nc2cccc(C(F)(F)F)c2)c1	85	0	0	-	0	0	91	32
COc1ccc(C)cc1N/C(N)=N/c1nc(C)cc(C)n1	81	0	0	0	0	0	59	-
CCc1ccc(N(CC(=O)NCCc2ccccc2)C(=O)CCC(=O)Nc2ccccn2)cc1	0	0	0	0	0	0	-	-
O=c1oc(-c2ccccc2)nc2sc3c(c12)CCC3	0	0	0	0	0	0	-	-
NNc1nc2c(-c3ccc(F)cc3)nnn2c2ccccc12	102	0	0	30	0	0	128	35
CCO/N=C(\C)c1c(O)c(CC)c(-c2ccccc2)n(-c2ccccc2)c1=O	0	0	0	0	0	0	-	-
Cc1cc(N/N=C/c2cccc(Br)c2)nc2ccccc12	100	0	0	0	0	0	97	34
COc1ccc(-c2noc(CCC(=O)NCCc3ccccc3)n2)cc1OC	-	0	0	0	0	-	-	-
O=c1[nH]cnc2c1ncn2C1CCC(CO)O1 (centres undefined)	-	-	-	-	0	-	-	-
CCCn1c2ccccc2c2cnn(CC(=O)NC3CCCC(C)C3C)c(=O)c21 (centres undefined)	0	0	0	0	0	0	-	-
COc1ccc(-c2cc(-c3cc(OC)ccc3O)[nH]n2)cc1	159	0	0	0	0	0	140	18
CCNC(=O)C(CC(C)C)NC(=O)C(CO)NC(=O)C1CCC(=O)N1 (centres undefined)	0	0	0	0	0	0	-	-
COc1cc(OC)cc(-c2nnc(Nc3nc4c(F)cccc4s3)o2)c1	0	0	0	0	0	0	-	-
CC(=O)N1CC=C2C(C#N)=C(N)C(C#N)(C#N)C(CCc3ccccc3)C2C1 (centres undefined)	80	0	0	0	0	0	73	24
O=C(Nc1cccc2ccccc12)c1cc2c(cc1Br)OCO2	82	0	0	0	0	0	95	120
C[C@@H]1CN([C@@H](C)CO)S(=O)(=O)c2ccc(Br)cc2O[C@@H]1CN(C)S(=O)(=O)c1cn(C)cn1	-	-	0	-	0	-	-	-
CCSc1nnc(NC(=O)CN2C(=O)N(C)C3(CCCCC3)C2=O)s1	-	-	0	-	0	-	-	-
Cc1ccccc1C(=O)N1CCc2cc(-c3nc(NC(=O)Cc4ccc5c(c4)OCO5)sc3C)ccc21	0	0	0	0	0	0	-	-
C=CCc1ccccc1OCCOc1ccc([N+](=O)[O-])cc1/C=N/NC(N)=O	111	0	0	0	0	0	90	35
SMILES	AHR activator	HDAC3 inhib	FXN GAA850 act	PfM18AAP inh	SENP1 FRET inh	Fh CTSL1 inh	AHR act confirm	PXR act counter
COc1cc(NC(=O)c2cc(C)on2)cc(C(=O)Nc2cccc(C(F)(F)F)c2)c1	130	?	0	-	0	0	106	21
C/C(=C\C(=S)Nc1ccccc1)Nc1cccc2ccccc12	94	0	0	0	0	0	0	17
O=C(Nc1ccccc1)c1ccc(NCCN2C(=O)CCC2=O)c([N+](=O)[O-])c1	81	0	0	0	0	0	110	23
C=CCn1c(SCC(=O)Nc2cc(C)on2)nc2ccccc21	-	-	0	-	0	-	-	-
CCn1c2ccccc2c2cc(NC(=O)CSc3nnc(C4CC4)n3Cc3ccco3)ccc21	112	0	0	0	0	0	56	171
C=CCn1c(C)nnc1SCC(=O)c1[nH]c(C)c(C(C)=O)c1C	0	0	0	0	0	0	-	-
O=C(NC1CCCC1)c1cc2c(ccc3ccccc32)o1	112	0	0	0	0	0	66	-
N#C/C(=C\c1ccc[nH]1)C(=O)Nc1ccccc1Cl	96	0	0	0	0	0	100	29
Cc1c(=O)n(OCc2ccccc2F)c2ccccc2[n+]1[O-]	94	0	0	0	0	0	139	26
COc1ccccc1C(=O)NC(=Nc1nc2ccccc2o1)NC(=O)c1ccccc1OC	107	0	0	0	0	0	133	45
Fc1ccc(-c2nc3c(Cl)cc(C(F)(F)F)cn3c2Cc2ccccc2)cc1	-	-	-	-	0	-	-	-
Cc1noc(C)c1S(=O)(=O)N(CC(=O)Nc1ccc2c(c1)OCO2)c1ccc(C(C)C)cc1	80	-	0	0	0	0	84	159
O=C(Nc1cc(F)cc(F)c1)c1ccc(NCCCN2CCCCCC2)c([N+](=O)[O-])c1	83	0	0	0	0	0	118	29
C=CCN(CC=C)Cc1cc(=O)oc2cc(C)c(Cl)cc12	-	-	-	-	0	-	-	-
c1nc(C2CCCCC2)cc2cc3c(cc12)OCO3	0	0	0	-	0	-	-	-
O=C(CCN1C(=O)/C(=C/c2ccccc2)SC1=S)NNC(=O)c1ccncc1	120	0	0	0	0	0	0	0
COc1ccc(S(=O)(=O)N(C)C[C@H]2OCc3cnnn3CCCC(=O)N([C@@H](C)CO)C[C@H]2C)cc1	-	-	0	-	0	-	-	-
Cc1c(C(=O)Nc2ccccc2[N+](=O)[O-])csc1-c1ccccc1	122	0	0	0	0	0	63	27
O=C(Nc1nc2ccccc2s1)c1ccc(Cl)s1	82	0	0	0	0	0	50	12
O=C(CCCN1C(=O)c2ccccc2C1=O)N1CCc2ccccc2C1	0	0	0	0	0	0	-	-
CN1CCN(S(=O)(=O)NC[C@H]2O[C@@H](n3cnc4c(N)ncnc43)[C@H](O)[C@@H]2O)CC1	-	-	0	-	0	-	-	-
O=C(Nc1cccc(Cl)c1Cl)c1ccccc1OCC(=O)N1CCOCC1	82	0	0	0	0	0	89	49
FC(F)(F)c1ccc(Cl)c(NC(=S)N/N=C/c2ccccc2C(F)(F)F)c1	105	0	0	0	0	0	55	74
CCc1cc(C(=O)N/N=C/c2c(C)[nH]c3ccccc23)cs1	99	0	0	0	0	0	83	28
